According to ChEMBL document CHEMBL2331334, “Hybrid furoxanyl N-acylhydrazone derivatives as hits for the development of neglected diseases drug candidates” (Eur J Med Chem, 2013):
Values after ≈ are worked out from the molar mass of the structure shown.

Tests used:
[1] = tested on: Mycobacterium tuberculosis; test: Antimycobacterial activity against multidrug-resistant Mycobacterium tuberculosis clinical isolate assessed as growth inhibition after 5 days by MTT assay; type: functional; details: 120 h
Procedure, shortened: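 MTB inoculum made from 20–30-day slant growth in Tween 80/0.2% BSA, adjusted to McFarland No. 1, then diluted in 7H9GC broth (Middlebrook 7H9, glycerol, Casitone, OADC). Final inoculum about 1.2 × 10^6 CFU/mL. Compounds taken from DMSO stock to final 0.4–25 in broth, with a DMSO control. Plates run 5 days at 37 °C, then tetrazolium (MTT)–Tween 80 added for a further 24 h at 37 °C. Read-out is MIC.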

[2] = Selectivity index, ratio of IC50 for mouse J774.1 cells to MIC for multidrug-resistant Mycobacterium tuberculosis clinical isolate; type: functional
Procedure, shortened: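 Cytotoxicity: J774.1 macrophages in DMEM with 4 mM L-glutamine and 10% heat-inactivated FCS, seeded at 5 × 10^4/well, attached 48 h at 37 °C, 5% CO2. Exposed 48 h to 12.5–400.0 µM compound or vehicle. MTT at 0.1 mg/mL final for 3 h, formazan dissolved in DMSO/glycine buffer pH 10.5, A560 read. IC50 by linear regression, divided by the MIC against the same MTB strain.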

In the case of `Cc1c(/C=N/NC(=O)c2cccnc2)no[n+]1[O-]`, the MIC [1] is reported as over 101 µM.

For `O=C(N/N=C/c1c(-c2ccccc2)no[n+]1[O-])c1cccnc1`, the “Selectivity Index” value [2] was 10 and the MIC [1] was 20.2 µM (≈ 6.25 µg/mL).

In the case of `O=C(N/N=C/c1ccc2no[n+]([O-])c2c1)c1cccnc1`, the “Selectivity Index” value [2] is reported as 1.4 and the MIC [1] is reported as 22.1 µM (≈ 6.26 µg/mL).

In the case of `Cc1c(/C=N/NC(=O)c2ccc3c(c2)OCO3)no[n+]1[O-]`, the MIC [1] is reported as over 86.2 µM.

Work on `O=C(N/N=C/c1c(-c2ccccc2)no[n+]1[O-])c1ccc2c(c1)OCO2` yielded an MIC [1] of over 71 µM.

For `O=C(N/N=C/c1ccc2no[n+]([O-])c2c1)c1ccc2c(c1)OCO2`, the MIC [1] was over 76.7 µM.

For `Cc1nc2ccccn2c1C(=O)N/N=C/c1no[n+]([O-])c1C`, the MIC [1] was over 83.3 µM.

With `Cc1nc2ccccn2c1C(=O)N/N=C/c1c(-c2ccccc2)no[n+]1[O-]` the “Selectivity Index” value [2] was 6.5 and the MIC [1] was 8.6 µM (≈ 3.12 µg/mL).

For `Cc1nc2ccccn2c1C(=O)N/N=C/c1ccc2no[n+]([O-])c2c1`, the “Selectivity Index” value [2] was 3.7 and the MIC [1] was 38.6 µM (≈ 13 µg/mL).

In the case of `Cc1[nH]cnc1C(=O)N/N=C/c1no[n+]([O-])c1C`, the MIC [1] is reported as over 100 µM.

`Cc1[nH]cnc1C(=O)N/N=C/c1c(-c2ccccc2)no[n+]1[O-]` showed an MIC [1] of over 80.1 µM.

In the case of `Cc1[nH]cnc1C(=O)N/N=C/c1ccc2no[n+]([O-])c2c1`, the “Selectivity Index” value [2] is reported as 1.5 and the MIC [1] is reported as 21.9 µM (≈ 6.27 µg/mL).

For `Cc1c(/C=N/NC(=O)c2cnn(-c3ccccc3)c2)no[n+]1[O-]`, the MIC [1] was over 80.1 µM.

`O=C(N/N=C/c1c(-c2ccccc2)no[n+]1[O-])c1cnn(-c2ccccc2)c1` showed an MIC [1] of over 66.8 µM.

`O=C(N/N=C/c1ccc2no[n+]([O-])c2c1)c1cnn(-c2ccccc2)c1` gave an MIC [1] of over 17.9 µM.

`COc1ccc(/C=N/NC(=O)c2no[n+]([O-])c2C)cc1O` gave an MIC [1] of over 85.6 µM.

With `COc1cc(/C=N/NC(=O)c2no[n+]([O-])c2C)ccc1O` the MIC [1] was over 85.6 µM.

Molecule `Cc1c(/C=N/NC(=O)c2no[n+]([O-])c2C)no[n+]1[O-]` has an MIC [1] of over 93.6 µM.

Molecule `Cc1c(C(=O)N/N=C/c2c(-c3ccccc3)no[n+]2[O-])no[n+]1[O-]` has an MIC [1] of over 75.8 µM.

Work on `Cc1c(C(=O)N/N=C/c2ccc3no[n+]([O-])c3c2)no[n+]1[O-]` yielded an MIC [1] of 82.2 µM (≈ 25 µg/mL).

For `Cc1c(C(=O)N/N=C/c2ccc(N(C)C)cc2)no[n+]1[O-]`, the MIC [1] was over 86.5 µM.

`Cc1c(C(=O)N/N=C/c2ccc(Br)cc2)no[n+]1[O-]` showed an MIC [1] of over 74 µM.

`Cc1c(C(=O)N/N=C/c2ccco2)no[n+]1[O-]` gave an MIC [1] of over 106 µM.

`Cc1c(C(=O)N/N=C/c2ccc([N+](=O)[O-])s2)no[n+]1[O-]` gave an MIC [1] of 42.1 µM (≈ 12.5 µg/mL).

For `Cc1c(C(=O)N/N=C/c2ccc([N+](=O)[O-])o2)no[n+]1[O-]`, the MIC [1] was 44.5 µM (≈ 12.5 µg/mL).

Molecule `Cc1c(C(=O)N/N=C/c2ccccc2O)no[n+]1[O-]` has an MIC [1] of over 95.4 µM.

In the case of `COc1ccc(/C=N/NC(=O)c2no[n+]([O-])c2C)cc1OC`, the MIC [1] is reported as over 81.6 µM.

`Cc1c(C(=O)N/N=C/c2ccc3c(c2)OCO3)no[n+]1[O-]` gave an MIC [1] of over 86.2 µM.

Work on `Cc1c(C(=O)N/N=C/c2ccc(C(=O)O)cc2)no[n+]1[O-]` yielded an MIC [1] of over 86.2 µM.

`Cc1c(C(=O)N/N=C/c2ccc(C(F)(F)F)cc2)no[n+]1[O-]` gave an MIC [1] of over 79.6 µM.

In the case of `O=C(N/N=C/c1ccc2nonc2c1)c1cccnc1`, the “Selectivity Index” value [2] is reported as 5 and the MIC [1] is reported as 46.8 µM (≈ 12.5 µg/mL).

Molecule `Cc1c(/C=N/NC(=O)c2ccncc2)no[n+]1[O-]` has an MIC [1] of over 25.4 µM.

Work on `O=C(N/N=C/c1ccc2nonc2c1)c1ccncc1` yielded an MIC [1] of over 93.6 µM.

`CC(=O)Nc1ccc(/C=N/NC(=O)c2no[n+]([O-])c2C)cc1` gave an MIC [1] of over 82.5 µM.

`Cc1c(C(=O)N/N=C/c2ccc([N+](=O)[O-])cc2)no[n+]1[O-]` gave an MIC [1] of over 85.9 µM.

`Cc1c(C(=O)N/N=C/c2ccccc2)no[n+]1[O-]` gave an MIC [1] of over 102 µM.

`Cc1c(C(=O)N/N=C/c2cccc(O)c2)no[n+]1[O-]` showed an MIC [1] of over 95.4 µM.

`COc1cc(/C=N/NC(=O)c2no[n+]([O-])c2C)cc(OC)c1OC` showed an MIC [1] of over 74.4 µM.

`Cc1c(C(=O)N/N=C/c2ccccn2)no[n+]1[O-]` showed an MIC [1] of over 101 µM.

For `O=C(N/N=C/c1ccc2no[n+]([O-])c2c1)c1ccncc1`, the “Selectivity Index” value [2] was 12 and the MIC [1] was 11 µM (≈ 3.12 µg/mL).

In the case of `O=C(N/N=C/c1c(-c2ccccc2)no[n+]1[O-])c1ccncc1`, the “Selectivity Index” value [2] is reported as over 40 and the MIC [1] is reported as 10.1 µM (≈ 3.12 µg/mL).

For `NNC(=O)c1ccncc1` [ISONIAZID], the “Selectivity Index” value [2] was over 9 and the MIC [1] was 45.6 µM (≈ 6.25 µg/mL).
